# Screens: PubChem, several laboratories
# STK33 kinase inh = human STK33 kinase inhibition. 320,000 tested, 0.073% active. purified STK33, MBP phosphorylation, ADP-Glo luminescence. Q9BYT3. inhibition, % at 10 µM;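 active = inhibition at or above 25%, using the most active replicate where run in duplicate; inactive = inhibition below 25%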
# CR mimetic SO = caloric restriction mimetics inhibiting age-related superoxide in yeast. S. cerevisiae aged cells, superoxide DHE fluorescence; stronger effect = lower value. AID 2690. 330,000 tested, 0.18% active. superoxide response (% of plate mean), % at 10 µM;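 active = superoxide response under a set limit, about three screen SD below normal, cut at about 65% in these data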;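 note: yeast aged for seven days with compound at 30 °C before DHE staining; 100% = average MFI of all compound-treated wells on the plate with controls excluded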
# PolyA inhibitor = blocks polyadenylation in yeast reporter cells; S. cerevisiae SKY197-pL101 polyadenylation reporter, beta-gal luminescence; efflux-impaired pdr1/pdr3 knockout yeast; score 100 = 6 SD above DMSO; activity score, % at 12 µM; 300,000 tested, 0.02% active;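 active = lowest replicate activity score at least 50, where 100 means six control SD above control mean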;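 note: yeast exposed to compound for 9 h at 30 °C; higher score means more reporter readthrough which indicates perturbed polyadenylation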
# GSK3A inh = human GSK-3 alpha kinase inhibition. 320,000 tested, 0.1% active. AID 2650. inhibition, % at 10 µM. P49840. ADP-Glo luminescence, 60 min;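 active = more than half of replicates show inhibition above 20%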;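 note: GST-tagged GSK-3 alpha with peptide substrate and 25 µM ATP; 0% = DMSO neutral wells and 100% = GW8510 positive control wells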
# AI-2 QS mod = modulators of Vibrio harveyi AI-2 quorum sensing system. Vibrio harveyi JMH597 AI-2 luminescence/OD600 ratio, 9 h; stronger effect = lower value; strain lacks LuxN and CqsS sensors; 0 = neutral-control median. activity change, % at 7.5 µM. 300,000 tested, 0.4% active; in the data active = activity change below about -75%, passing the limit was not always enough;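 note: luminescence divided by OD600 gain over 9 h not by final OD600 alone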
# GSK3beta inhib = blocks human GSK3beta kinase activity; P49841; GST-GSK3beta kinase, ADP-Glo luminescence, 60 min; stronger effect = lower value; activity score (negative = inhibition), % at 10 µM; 300,000 tested, 0.038% active;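 active = more than half of replicate wells score below -50%, meaning over 50% inhibition versus plate controls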;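 note: 0% = median DMSO wells and -100% = median GW8510 positive control wells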
# Target sequence (P49841 whole entry, looked up): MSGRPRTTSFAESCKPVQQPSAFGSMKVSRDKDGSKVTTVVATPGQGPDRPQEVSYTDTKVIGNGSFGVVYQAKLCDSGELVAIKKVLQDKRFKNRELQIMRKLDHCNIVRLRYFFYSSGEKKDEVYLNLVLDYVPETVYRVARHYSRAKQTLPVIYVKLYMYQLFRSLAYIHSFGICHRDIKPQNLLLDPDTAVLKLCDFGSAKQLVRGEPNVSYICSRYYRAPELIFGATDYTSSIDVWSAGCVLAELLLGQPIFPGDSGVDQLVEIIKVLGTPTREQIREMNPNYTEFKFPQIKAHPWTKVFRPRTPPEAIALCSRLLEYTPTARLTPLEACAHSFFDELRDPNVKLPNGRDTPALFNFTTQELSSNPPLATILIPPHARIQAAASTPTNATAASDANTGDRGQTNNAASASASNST
#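 Assay system: GST-tagged human GSK3beta kinase, cell-free; Input: 1.6 ng GSK3beta; Medium: Tris/MgCl2 kinase buffer; Timing: 60 min enzyme reaction, room temperature; Signal: ADP-Glo luminescence quantifying ADP generated by kinase; Evaluation: score relative to plate controls; Benchmarks: DMSO neutral wells and GW8510 at 20 µM as positive.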
# CR mimetic CP = confirmation of caloric restriction mimetics inhibiting yeast age-related superoxide; shares compounds with CR mimetic SO; superoxide response (% of plate), % at 10 µM; 850 tested, 1% active; S. cerevisiae aging, superoxide DHE fluorescence; stronger effect = lower value;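 active = superoxide signal below 65% of the plate average of sample wells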;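 note: cells aged with compound for 7 days at 30 degrees C before staining; 100% equals mean DHE fluorescence of all compound wells on the plate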
# DHE counter = counter-screen for compounds affecting DHE oxidation and fluorescence in yeast | shares compounds with CR mimetic SO | S. cerevisiae BY4741, flow cytometry; stronger effect = lower value | fluorescence response, % at 10 µM | 850 tested, under 10 active;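 active = fluorescence response below 15%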;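 note: percent of the mean fluorescence averaged over all compound wells on the plate; lower means stronger quenching of DHE signal or ROS scavenging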
# An asterisk follows results filed as active; x = not tested or not shown. Sampled rows, rich in hits. Any-hit rate of the full collection: about 0.72%.
SMILES,STK33 kinase inh,CR mimetic SO,PolyA inhibitor,GSK3A inh,AI-2 QS mod,GSK3beta inhib,CR mimetic CP,DHE counter
CC(c1ccccc1F)n1cc(C(=O)NCCCc2nc3ccccc3[nH]2)nn1 (stereo not given),-1,114,13,1,15,-1,x,x
CCOC(=O)c1ccc(NC(=O)Nc2cccc(C)n2)cc1,x,107,3,x,28,1,x,x
Cc1nnsc1C(=O)NNc1ccc(C(C)(C)C)cc1,-1,90,0,1,24,-1,x,x
COC(CNc1nc(SC)nc2sc3c(c12)CCN(C)C3)OC,2,128,5,25,18,-15,x,x
Cc1ccc(S(=O)(=O)Nc2c(C)cc(C)nc2Cl)cc1,-1,50*,1,0,40,2,101,107
COc1ccc(S(=O)(=O)Nc2noc3ccccc23)cc1,0,102,3,-1,40,2,x,x
CSc1ncc(Cl)c(C(=O)Nc2cccc(Cl)c2)n1,0,94,-26,0,-4,2,96,99
COc1ccc(/C=C2\SC(=S)N(CCCC(=O)Nc3ccc(C(=O)O)cc3)C2=O)cc1OC,-1,63*,7,1,28,1,93,97
O=C(NCCCO)/C(=C\c1ccco1)NC(=O)c1ccco1,-1,107,-9,0,13,0,x,x
CCN(CC)C(=O)CCSc1nnc(-c2ccncc2)o1,1,100,-8,2,7,0,x,x
Cc1ccc2c(c1)N(C(=O)CCC(=O)N1CCC(C(N)=O)CC1)CC(C)O2 (stereo not given),-1,82,-12,-2,34,2,x,x
O=S(=O)(c1ccc2ccccc2c1)N1CCN(C(=S)Nc2ccc(F)c(Cl)c2)CC1,0,91,2,-2,9,0,x,x
O=C(CN1CCN(c2ccccn2)CC1)Nc1cccc(C(F)(F)F)c1,0,105,2,-1,3,1,98,90
O=C(CN1CSCC1=O)N1CCN(S(=O)(=O)c2ccc(Cl)cc2)CC1,1,90,x,0,x,x,x,x
Cc1ccc(NC(=O)CSc2ccc(-c3ccccn3)nn2)cc1,-1,139,7,-4,10,-3,x,x
COc1ccc(NC(=O)CN2CCN(c3ccc(F)cc3)CC2)cc1Cl,-1,115,9,2,16,2,x,x
CCOC(=O)NC(=O)/C(C#N)=N\Nc1cccc(OC)c1,-1,102,-20,-3,10,3,122,124
CC(=O)NC(=S)Nc1sc2c(c1C(N)=O)CCC(C)C2 (stereo not given),-1,112,14,4,3,-2,x,x
COc1ccc(C(=O)COC(=O)CN2C(=O)C3C4C=CC(C5CC45)C3C2=O)cc1 (stereo not given),-3,93,10,-5,36,2,x,x
Cn1cc(C2CC(c3ccccc3)=NN2C(=O)c2ccccc2)c2ccccc21 (stereo not given),-1,59*,-5,3,9,-1,93,103
O=C(CSc1nc2ccccc2o1)N1CCN(S(=O)(=O)c2ccc3ccccc3c2)CC1,0,64*,0,-1,19,0,111,117
CC(=O)Oc1ccc2c(c1)OC(c1ccccc1)CC21CC(C)(C)NC(=S)N1 (stereo not given),-1,114,-3,-2,5,0,x,x
COc1ccc(C(=O)N2CCN(c3cccc(Cl)c3)CC2)c(OC)c1,0,104,20,-1,28,3,108,100
CCN(CC)c1ccc2nc3ccccc3[n+](CC)c2c1,6,65*,28,11,x,x,82,108
